Calls of active or inactive are those of the source. The rule behind the calls is not given here.
Columns and labels:
[1] = target: T1, Large neutral amino acids transporter small subunit 1 (Homo sapiens, UniProt Q01650); assay: Competitive inhibition of [14C]-L-leucine uptake at LAT1 in human MCF7 cells preincubated for 5 mins followed by addition of substrate measured during 5 mins by liquid scintillation counting; format: cell-based
[2] = target: T1, Large neutral amino acids transporter small subunit 1; assay: Potency index, ratio of IC50 for 2-amino-2-norbornanecarboxylic acid to IC50 for test compound for inhibition of [14C]-L-leucine uptake at LAT1 in human MCF7 cells; format: cell-based
MCF7 [3] = assay: Antiproliferative activity against human MCF7 cells assessed as reduction in cell viability measured after 72 hrs by resazurin dye-based fluorimetric analysis; format: functional; conditions: for IC50: MCF7, 72 h
In short: (§1)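 MCF-7 cells were seeded at 2 × 10^4 cells/well on collagen-coated plates and treated one day later. Agents were given alone or combined (25 or 100 µM with 100 µM partner drug) in growth medium for 3 days. Viability was read daily by resazurin fluorescence (ex 560/em 590 nm) and expressed relative to untreated controls.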

MCF7 [4] = assay: Antiproliferative activity against human MCF7 cells assessed as reduction in cell viability at 100 measured after 24 hrs by resazurin dye-based fluorimetric analysis; format: functional; in short: as §1
[5] = target: T1, Large neutral amino acids transporter small subunit 1; assay: Inhibition of LAT1 in human MCF7 cells assessed as potentiation of bestatin-induced antiproliferative activity by measuring reduction in cell viability at 100 uM measured after 24 hrs by resazurin dye-based fluorimetric analysis
In short: (§2)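 MCF-7 cells seeded 2 × 10^4/well on collagen-coated plates, treated one day later in growth medium with inhibitor (25 or 100 µM) plus bestatin or cisplatin (100 µM) for up to 3 days. Viability read daily by resazurin fluorescence (ex 560/em 590 nm). Viability is treated relative to untreated control. Mean ± SD, n=3.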

[6] = target: T1, Large neutral amino acids transporter small subunit 1; assay: Inhibition of LAT1 in human MCF7 cells assessed as potentiation of cisplatin-induced antiproliferative activity by measuring reduction in cell viability at 100 uM measured after 24 hrs by resazurin dye-based fluorimetric analysis; in short: as §2
MCF7 [7] = assay: Antiproliferative activity against human MCF7 cells assessed as reduction in cell viability at 100 measured after 48 hrs by resazurin dye-based fluorimetric analysis; format: functional; in short: as §1
[8] = target: T1, Large neutral amino acids transporter small subunit 1; assay: Inhibition of LAT1 in human MCF7 cells assessed as potentiation of bestatin-induced antiproliferative activity by measuring reduction in cell viability at 100 uM measured after 48 hrs by resazurin dye-based fluorimetric analysis; in short: as §2
[9] = target: T1, Large neutral amino acids transporter small subunit 1; assay: Inhibition of LAT1 in human MCF7 cells assessed as potentiation of cisplatin-induced antiproliferative activity by measuring reduction in cell viability at 100 uM measured after 48 hrs by resazurin dye-based fluorimetric analysis; in short: as §2
MCF7 [10] = assay: Antiproliferative activity against human MCF7 cells assessed as reduction in cell viability at 100 measured after 72 hrs by resazurin dye-based fluorimetric analysis; format: functional; in short: as §1
[11] = target: T1, Large neutral amino acids transporter small subunit 1; assay: Inhibition of LAT1 in human MCF7 cells assessed as potentiation of bestatin-induced antiproliferative activity by measuring reduction in cell viability at 100 uM measured after 72 hrs by resazurin dye-based fluorimetric analysis; in short: as §2
[12] = target: T1, Large neutral amino acids transporter small subunit 1; assay: Inhibition of LAT1 in human MCF7 cells assessed as potentiation of cisplatin-induced antiproliferative activity by measuring reduction in cell viability at 100 uM measured after 72 hrs by resazurin dye-based fluorimetric analysis; in short: as §2
[13] = target: T1, Large neutral amino acids transporter small subunit 1; assay: Drug uptake in human MCF7 cells assessed as LAT1 mediated drug transport per mg of protein at 100 uM after 30 mins by HPLC analysis; format: ADME, cell-based; conditions: mcf7, 0.5 h
In short: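 MCF-7 monolayers were incubated with 100 µM compound in HBSS at 37 °C for 5 or 30 min. Cells got three washes with ice-cold or warm (37 °C) HBSS; in the warm 30 min arm they were washed after 5 min and again after 30 min. Lysates (0.1 M NaOH) were quantified by HPLC-UV against a spiked lysate standard curve and normalised to protein (Bio-Rad assay).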

HT-29 = assay: Growth inhibition of human HT-29 cells measured after 96 hrs by Coulter counter based cell counting method; format: functional; conditions: HT-29, 96 h
[14] = Growth inhibition of human YD38 cells measured after 4 days by MTT assay; format: functional; conditions: 96 h
[15] = Ratio of IC50 for human HT-29 cells to IC50 for leucine uptake at LAT1 in human HT-29 cells
[16] = Ratio of IC50 for human YD-38 cells to IC50 for leucine uptake at LAT1 in human YD-38 cells
[17] = target: T1, Large neutral amino acids transporter small subunit 1; assay: Inhibition of [14C]-L-leucine uptake at LAT1 in human YD-38 cells after 1 hr by liquid scintillation counting; format: cell-based

T1 sequence (Q01650 whole entry): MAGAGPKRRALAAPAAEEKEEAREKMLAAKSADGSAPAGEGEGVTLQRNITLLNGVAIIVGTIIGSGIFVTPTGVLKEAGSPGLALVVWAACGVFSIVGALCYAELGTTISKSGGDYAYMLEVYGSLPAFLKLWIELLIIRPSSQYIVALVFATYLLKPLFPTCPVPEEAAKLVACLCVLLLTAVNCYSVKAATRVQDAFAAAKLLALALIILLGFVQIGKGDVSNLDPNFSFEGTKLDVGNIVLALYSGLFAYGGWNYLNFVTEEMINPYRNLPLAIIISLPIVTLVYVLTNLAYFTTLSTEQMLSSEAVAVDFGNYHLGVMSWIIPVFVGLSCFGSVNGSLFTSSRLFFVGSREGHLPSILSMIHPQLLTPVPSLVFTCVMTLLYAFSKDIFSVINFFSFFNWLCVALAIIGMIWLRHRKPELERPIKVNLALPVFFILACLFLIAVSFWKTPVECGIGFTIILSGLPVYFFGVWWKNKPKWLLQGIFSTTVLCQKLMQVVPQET

IC50 [1] [µM]	Ratio IC50 [2]	IC50 (MCF7 [3]) [µM]	Drug uptake [13] [nmol/mg]	IC50 [17] [µM]	SMILES	Activity (MCF7 [3])	Activity (MCF7 [4]) [%]	Activity [5] [%]	Activity [6] [%]	Activity (MCF7 [7])	Activity [8]	Activity [9]	Activity (MCF7 [10])	Activity [11] [%]	Activity [12] [%]	IC50 (HT-29) [µM]	IC50 [14] [µM]	Ratio IC50 [15]	Ratio IC50 [16]
112	6 to 6.2	362	11.9	–	NC1(C(=O)O)CC2CCC1C2 (centres undefined)	Dose-dependent effect	13.9	30.8	35.9	inactive	inactive	inactive	24.1%	3.13	42.7	–	–	–	–
–	–	541	–	–	CC(C)C[C@H](NC(=O)[C@@H](O)[C@H](N)Cc1ccccc1)C(=O)O [UBENIMEX]	Dose-dependent effect	3.4	–	–	7.5%	–	–	inactive	–	–	–	–	–	–
–	–	–	–	0.79	Nc1cc(COc2c(Cl)cc(C[C@H](N)C(=O)O)cc2Cl)c2oc(-c3ccccc3)nc2c1	–	–	–	–	–	–	–	–	–	–	4.1	69	68 - 87	68 - 87

From ChEMBL document CHEMBL4425108, “A Selective and Slowly Reversible Inhibitor of l-Type Amino Acid Transporter 1 (LAT1) Potentiates Antiproliferative Drug Efficacy in Cancer Cells” (J Med Chem, 2016)
